Molecules are shown by their SMILES. The whole screen tested about 320,000 compounds, of which about 200 (0.062%) were called active.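 The calls were made as follows: active = activation above that plate's cutoff, the mean activation of tested compounds plus 3 SD (cut at about 6.6% in these data, passing the limit was not always enough); inactive = the rest.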 Shown is part of a subset that was picked to be rich in actives.

Chain of Oxytocin receptor (Homo sapiens) (P30559 whole entry, looked up): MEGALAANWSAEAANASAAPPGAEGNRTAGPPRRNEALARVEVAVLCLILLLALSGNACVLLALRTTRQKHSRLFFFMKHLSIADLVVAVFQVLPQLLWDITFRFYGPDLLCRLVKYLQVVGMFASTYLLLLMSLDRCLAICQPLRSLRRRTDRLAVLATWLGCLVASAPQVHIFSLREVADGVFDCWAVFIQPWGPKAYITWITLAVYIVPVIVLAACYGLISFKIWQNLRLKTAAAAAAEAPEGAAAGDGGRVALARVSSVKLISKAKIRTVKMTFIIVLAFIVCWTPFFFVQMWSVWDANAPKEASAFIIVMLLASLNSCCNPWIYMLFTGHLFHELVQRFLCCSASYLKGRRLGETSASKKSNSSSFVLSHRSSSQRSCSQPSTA

This assay concerns the target Oxytocin receptor (Homo sapiens) (UniProt P30559). As to the kind of experiment: human OXTR potentiators, primary screen, fluorescence, CHO-OTR cells, Fluo-8 calcium (AID 2445).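 Also: 100% uses oxytocin at 75 nM as the full agonist control.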 The conditions noted are these: Fluo-8 calcium fluorescence, potentiator mode, at 3 µM, stronger effect = higher value, 0% = oxytocin EC15, 100% = EC100. An outline of the steps: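 Measured by – Fluo-8 calcium dye fluorescence · Test system – human OTR in CHO cells · Dosing – one concentration, 3.0 µM compound · Controls – EC15 oxytocin alone as 0%, 75 nM oxytocin as 100% · Evaluation – normalized max/min fluorescence ratio, % activation · Timing – 6 min pre-incubation, 100 s read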
`Cc1cccc2c1-c1sc(C(=O)NCCCN3CCc4ccccc4C3)cc1CO2`: the activation was -6.4% (inactive).

`O=C(COC(=O)c1ccc(F)cc1F)Nc1ncccn1`: the activation was -2.64% (inactive).

Regarding `COC(=O)C1(C)CC1(c1ccccc1)c1ccccc1` (centres undefined), the activation is -14.7% (inactive).

In the case of `O=C(COC(=O)Cn1cnc2ccccc21)Nc1cccc2c1C(=O)c1ccccc1C2=O`, the activation is -2.58% (inactive).

Consider `OC(c1ccc(Cl)cc1)C(CN1CCOCC1)c1ccccc1` (centres undefined), for which the activation was -9.47% (inactive).

Take `COc1ccc2[nH]c(=O)c(CN(Cc3cccnc3)S(=O)(=O)c3ccccc3F)cc2c1`: the activation was -13.1% (inactive).

In the case of `CN(C)c1cc(N)c2ccccc2n1` (tested in a mixture with another compound), the activation was -14.8% (inactive).

Regarding `COCCn1c(CN(Cc2ccccc2)Cc2ccccc2)nc2c1c(=O)n(C)c(=O)n2C`, the activation was 6.98% (active).

In the case of `Cc1c(C)c2c(OCC(=O)N[C@@H](C(=O)O)c3ccccc3)cc3c(c2oc1=O)CCC(C)(C)O3`, the activation is 0.86% (inactive).

Turning to `CCc1c(SCCC(=O)O)nc2ccccc2c1C`, the activation was 2.81% (inactive).

`Cn1c(N)c(C(=O)COC(=O)c2ccccc2NCc2ccco2)c(=O)n(C)c1=O`: the activation was -14.4% (inactive).

With `O=C(CSc1n[nH]c(-c2cccnc2)n1)Nc1ccc(Cl)cc1`, the activation is -11% (inactive).

Take `CC1(C)CC(=O)CC2(C1)NCC(c1ccccc1Cl)c1c2[nH]c2ccccc12` (centres undefined): the activation was -23.6% (inactive).

As to `CN(Cc1ccccc1Cl)C(=O)C1CCC(=O)N(CCc2cccc(F)c2)C1` (centres undefined), the activation is 5.76% (inactive).

In the case of `CS(=O)(=O)N(Cc1nc2sc3c(c2c(=O)[nH]1)CCCC3)C1CCCCC1`, the activation was -9.15% (inactive).

With `CC1CCC2CCCCC2N1C(=O)c1cc([N+](=O)[O-])cc([N+](=O)[O-])c1` (centres undefined), the activation is -6.56% (inactive).

In the case of `CCC(=O)N1CCN=C1SCc1ccc(F)cc1`, the activation was -4.47% (inactive).

In the case of `O=C(NCC(c1ccco1)N1CCc2ccccc21)c1cccc(F)c1` (centres undefined), the activation is -9.25% (inactive).

On to `CCCCNc1c(-c2cccc(Sc3ccc(OC)cc3)c2)nc2ccccn12`, for which the activation was -2.7% (inactive).

For the compound `CC(Oc1ccc(F)cc1)C(=O)Nc1ccccc1C(=O)NC1CC1` (centres undefined), the activation is 2.5% (inactive).

For `COc1cccc(-n2c(=O)c3c(C)c(C(=O)N(C)C)sc3n(CC(=O)NCCc3ccc(OC)c(OC)c3)c2=O)c1`, the activation is -15.7% (inactive).

Turning to `O=C(Nn1cc(C(=O)N2CCN(c3ccccc3F)CC2)c2ccccc2c1=O)c1cnccn1`, the activation was -16.9% (inactive).

Turning to `CC1CCCCC12NC(=O)N(CC(=O)Nc1ccc(S(=O)(=O)Nc3ncccn3)cc1)C2=O` (centres undefined), the activation is 1.55% (inactive).

As for `NC1=NN(c2cccc(C(=O)O)c2)C(=O)C1`, the activation was -3.83% (inactive).

For the origin of these results see PubChem BioAssay AID2445 (The Scripps Research Institute Molecular Screening Center, 2010).
